Results gathered from unrelated publications.
Each line is one published result; the experiments were not run side by side.
PAK5: Serine/threonine-protein kinase PAK 5 (PAK5, Homo sapiens, UniProt Q9P286)
ALOX12: Polyunsaturated fatty acid lipoxygenase ALOX12 (ALOX12, Homo sapiens, UniProt P18054)

SMILES	target	assay	system	setting	endpoint	value
C#Cc1n[nH]c2c(-c3cn([C@@H](C)c4ccccc4)c(=O)[nH]c3=O)cc(F)cc12	PAK5	enzyme activity, inhibitor	–	0.1 µM	inhibition	4.5%
Cn1cc(-c2cccc(N3CCc4c(sc5c4CC(C)(C)C5)C3=O)c2CO)cc(Nc2ccncn2)c1=O	Phosphatidylinositol 4-phosphate 3-kinase C2 domain-containing subunit alpha (PIK3C2A, Homo sapiens, UniProt O00443)	enzyme activity, inhibitor	–	1 µM	inhibition	0%
Cc1nn(C)cc1-c1nc2c(N3CCN(Cc4ccc(Cl)cc4)CC3)c(Cl)cnc2[nH]1	Cyclin-dependent kinase 14 (CDK14, Homo sapiens, UniProt O94921)	binding, competition with immobilised ligand	–	1 µM	remaining binding	100%
Cn1cc(-c2cc(F)cc(N3CCn4c(cc5c4CCCC5)C3=O)c2CO)cc(Nc2ccc(N3CCN(C4COC4)CC3)cn2)c1=O	Phosphatidylinositol 3-kinase catalytic subunit type 3 (PIK3C3, Homo sapiens, UniProt Q8NEB9)	enzyme activity, inhibitor	–	0.1 µM	inhibition	-1%
C=C(C)[C@@H]1CCC(C)=C[C@H]1c1c(O)cc(CCC)cc1O	ALOX12	enzyme activity in cells, inhibitor	PMNL	10 µM	remaining activity	110%
C#Cc1n[nH]c2c(-c3cn([C@@H](C)c4ccccn4)c(=O)[nH]c3=O)cc(F)cc12	PAK5	enzyme activity, inhibitor	–	0.1 µM	inhibition	5.1%
COc1cc(Nc2ncc(F)c(Nc3ccc4c(n3)NC(=O)C(C)(C)O4)n2)cc(OC)c1OC	Serine/threonine-protein kinase PLK4 (PLK4, Homo sapiens, UniProt O00444)	binding	–	10 µM	inhibition	100%
Nc1ncc(-c2nc(N3CCOCC3)nc(N3CCOCC3)n2)c(C(F)F)n1	Serine/threonine-protein kinase RIO2 (RIOK2, Homo sapiens, UniProt Q9BVS4)	binding, competition with immobilised ligand	–	10 µM	remaining binding	51%
CCN(CC)CCCC[C@H](NC(=O)[C@H](CC(C)C)NC(=O)[C@H](C)NC(=O)[C@H](Cc1ccccc1)NC(=O)c1ccc(C(C)(C)C)cc1)C(=O)N[C@@H](CO)C(=O)OC	Bromodomain-containing protein 1, bromodomain (BRD1, Homo sapiens, UniProt O95696)	thermal stability, DSF	–	25 µM	ΔTm	0.49 °C
CCCCCc1cc(O)c2c(c1)OC(C)(CCC=C(C)C)C=C2 (stereo not drawn)	ALOX12	enzyme activity in cells, inhibitor	PMNL	10 µM	remaining activity	122%
O=C(Nc1cccnn1)N1CCN([C@@H]2CCOc3cc(C(F)(F)F)ccc32)CC1	Apelin receptor (APLNR, Homo sapiens, UniProt P35414)	ligand displacement	–	20 µM	inhibition	-1%
COc1ncccc1-c1cnn2ccc(N3CCN(C(=O)OC(C)C)CC3)nc12	Mitogen-activated protein kinase kinase kinase 13 (MAP3K13, Homo sapiens, UniProt O43283)	binding, competition with immobilised ligand	–	1 µM	remaining binding	98%
